# Active and inactive are the calls of the source. The rule behind the calls is not given here.
# Key:
# [1] = test system: HL-60; assay: Effect on calcium mobilization in HL-60 cells at the dose of 100 uM concentration; Inactive; type: functional, cell-based; conditions: Homo sapiens
# [2] = biological target: T1, Adenosine receptor A3 (Homo sapiens, UniProt P0DMS8); assay: Displacement of [125I]AB-MECA from human Adenosine A3 receptor expressed in HEK293 cell membranes
# T1 sequence (P0DMS8 whole entry): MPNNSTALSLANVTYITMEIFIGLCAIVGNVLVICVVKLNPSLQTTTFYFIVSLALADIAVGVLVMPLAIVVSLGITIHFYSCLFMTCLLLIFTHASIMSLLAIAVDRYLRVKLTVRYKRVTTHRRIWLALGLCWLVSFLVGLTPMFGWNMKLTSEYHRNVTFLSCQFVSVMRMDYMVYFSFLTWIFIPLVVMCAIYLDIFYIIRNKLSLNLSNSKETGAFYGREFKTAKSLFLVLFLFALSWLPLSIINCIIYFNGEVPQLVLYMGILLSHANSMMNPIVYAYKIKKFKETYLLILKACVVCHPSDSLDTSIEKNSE
# Procedure, shortened: (§1)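 Membranes from HEK-293 cells expressing human A3 receptor; specific [125I]AB-MECA binding displaced by test ligands. Reported as Ki ± SEM or as % displacement, n = 3-5.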
# [3] = biological target: Adenosine receptor A2a (Rattus norvegicus) (UniProt P30543); assay: Displacement of [3H]-CGS- 21680 from A2A receptors in rat striatal membranes at 100 uM; type: cell membranes; conditions: Membrane
# Adenosine receptor A2a (Rattus norvegicus), sequence (P30543 whole entry): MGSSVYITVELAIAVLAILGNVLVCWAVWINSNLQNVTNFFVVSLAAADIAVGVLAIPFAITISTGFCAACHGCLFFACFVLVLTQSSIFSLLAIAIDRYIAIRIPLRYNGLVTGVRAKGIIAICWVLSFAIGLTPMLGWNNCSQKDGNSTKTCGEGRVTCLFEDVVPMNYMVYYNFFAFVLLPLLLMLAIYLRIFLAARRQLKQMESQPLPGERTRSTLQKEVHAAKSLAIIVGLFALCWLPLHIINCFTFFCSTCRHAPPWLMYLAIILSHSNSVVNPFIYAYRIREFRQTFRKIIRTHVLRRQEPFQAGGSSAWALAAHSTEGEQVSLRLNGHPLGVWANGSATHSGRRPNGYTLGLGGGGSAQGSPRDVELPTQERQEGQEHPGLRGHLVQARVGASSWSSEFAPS
# Procedure, shortened: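 Rat striatal membranes as A2A receptor source; displacement of specific [3H]CGS 21680 binding. Reported as Ki ± SEM or as % displacement, n = 3-6.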
# [4] = biological target: T2, Adenosine receptor A1 (Rattus norvegicus, UniProt P25099); assay: Displacement of [3H]R-PIA binding to Adenosine A1 receptor in rat brain membrane; type: cell membranes
# T2 sequence (P25099 whole entry): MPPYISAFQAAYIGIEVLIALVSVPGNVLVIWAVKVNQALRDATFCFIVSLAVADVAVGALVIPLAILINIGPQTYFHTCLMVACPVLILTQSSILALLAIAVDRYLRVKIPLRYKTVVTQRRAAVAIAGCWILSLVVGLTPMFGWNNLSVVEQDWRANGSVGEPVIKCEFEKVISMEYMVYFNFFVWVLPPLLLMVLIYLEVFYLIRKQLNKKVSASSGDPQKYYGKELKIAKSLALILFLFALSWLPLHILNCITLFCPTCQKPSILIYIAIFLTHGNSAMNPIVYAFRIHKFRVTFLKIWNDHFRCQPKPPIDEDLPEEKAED
# [5] = biological target: T3, Adenosine receptor A1 (Rattus norvegicus) (UniProt P25099); assay: Displacement of [3H]R-PIA from Adenosine A1 receptor in rat brain membrane at 100 uM; type: cell membranes
# T3 sequence (whole entry): T2 sequence (P25099 whole entry)
# [6] = test system: HL-60; assay: Effect on calcium mobilization in HL-60 cells at the dose of 100 uM concentration (1 uM UTP); type: functional, Homo sapiens
# [7] = biological target: T4, Adenosine receptor A3 (Homo sapiens) (UniProt P0DMS8); assay: Displacement of [125I]AB-MECA from human Adenosine A3 receptor expressed in HEK293 cell membranes at 100 uM; procedure, shortened: as §1
# T4 sequence (whole entry): T1 sequence (P0DMS8 whole entry)
Ki [2],Displacement [3],Displacement [5],SMILES,other results
–,< 10%,< 10%,CNC(=O)[C@@]12C[C@@H]1[C@@H](n1cnc3c(O)ncnc31)[C@H](O)[C@@H]2O,–
20.5 µM,< 10%,< 10%,Nc1nc(O)c2ncn([C@H]3[C@H](O)[C@H](O)[C@]4(CO)C[C@H]34)c2n1,–

# Further lines, the compound ahead of its results:
SMILES,Ki [2],Displacement [3],Displacement [5],other results
O=P(O)(O)OC[C@@]12C[C@@H]1[C@@H](n1cnc3c(O)ncnc31)[C@H](O)[C@@H]2O,–,–,–,Activity [1]: inactive
CCCCn1c(=O)c2c(ncn2[C@H]2[C@H](O)[C@H](O)[C@]3(C(=O)NC)C[C@H]23)n(CCCC)c1=O,1.86 µM,< 10%,–,Ki [4]: 24.4 µM
OC[C@@]12C[C@@H]1[C@@H](n1cnc3c(O)ncnc31)[C@H](O)[C@@H]2O,–,< 10%,< 10%,–
CCCCn1c(=O)c2c(ncn2[C@H]2[C@H](O)[C@H](O)[C@]3(CO)C[C@H]23)n(CCCC)c1=O,4.35 µM,< 10%,–,Ki [4]: 2.97 µM
Nc1nc(O)c2ncn([C@H]3[C@H](O)[C@H](O)[C@]4(COP(=O)(O)OP(=O)(O)OP(=O)(O)O)C[C@H]34)c2n1,–,–,–,Activity [6]: 53%; Displacement [7]: < 10%
CNC(=O)[C@@]12C[C@@H]1[C@@H](n1cnc3c(=O)[nH]cnc31)[C@H](O)[C@@H]2O,28.8 µM,–,–,–
O=P(O)(OC[C@@]12C[C@@H]1[C@@H](n1cnc3c(O)ncnc31)[C@H](O)[C@@H]2O)OP(=O)(O)OC[C@@]12C[C@@H]1[C@@H](n1cnc3c(O)ncnc31)[C@H](O)[C@@H]2O,21.6 µM,–,–,Activity [1]: inactive
CCCCn1c(=O)c2c(ncn2[C@H]2[C@H](O)[C@H](O)[C@]3(OP(=O)(O)OP(=O)(O)OP(=O)(O)O)C[C@H]23)n(CCCC)c1=O,–,–,–,Displacement [7]: < 10%

# From ChEMBL document CHEMBL1134737, “Synthesis and purine receptor affinity of 6-oxopurine nucleosides and nucleotides containing (N)-methanocarba-pseudoribose rings” (Bioorg Med Chem Lett, 2001)
